Measurements reported in PubChem BioAssay.
Activity calls are given as the source filed them.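 How the source made its calls: active means growth inhibition above a set limit, 3 SD over mean compound inhibition, in both replicates (cut at about 43% in these data); inconclusive means above the limit in only one replicate; inactive means at or below the limit in both replicates.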

Assay: S. cerevisiae growth inhibition in restrictive medium, OD615, pilot screen, restrictive growth control, yeast lifespan reduction project (AID 706);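 further: modified DeaD lifespan yeast strain shifted to restrictive glucose medium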
Settings: OD615, 48 h, at 10 µM, hits give high values
Method in brief: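 Material: modified S. cerevisiae; Medium: glucose-based CSMM-D restrictive medium; Compound dosing: one concentration, 10 µM final, 0.25% DMSO; Incubation: 48 h compound exposure at 30 °C; Measured by: OD615.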

Growth inhibition, inactive:
COc1ccc(C2=[N+]([O-])C(C)(C)N(O)C2(C)C)cc1 12.9%, Cc1onc(-c2ccccc2Cl)c1C(=O)N1CCN(c2cccc(Cl)c2)CC1 -13.7%, O=c1[nH]c(SCc2ccccc2Cl)nc2c1CCC2 -1.71%, CC(=O)NCCOC(=O)Nc1ccncc1 -5.27%, Cc1cccc(NC(=O)CS(=O)(=O)c2cn(C)c3ccccc23)c1C -5.75%, O=C(Nc1ccc(Cl)cc1)N(Cc1cccs1)Cc1cccs1 -21.5%, COc1ccc(OC(C)C(=O)Nc2cccc(OC)c2)cc1 (configuration not stated) -2.9%, COc1cc2c(C(=O)N3CCN(Cc4ccc5c(c4)OCO5)CC3)cn(C)c(=O)c2cc1OC -4.51%, COc1ccc(S(=O)(=O)N(CCc2ccccc2)CC(=O)N2CCOCC2)cc1 -6.06%, CN(C)c1ccc(NC(=S)c2ccccn2)cc1 -11.2%, O=C1N=C(c2ccccc2)C(c2ccccc2)N1 (configuration not stated) 0.595%, C#CCN1C(=O)C(O)(CC(=O)c2ccc(OC)c(OC)c2)c2ccccc21 (configuration not stated) 0.69%, CS(=O)(=O)N(CC(=O)N1CCCCCC1)c1cccc(Br)c1 -11.5%, CCSc1nc2ccccc2n1CC(=O)N1CCOCC1 1.08%, C=C1c2ccc(C)cc2NC(=O)N1c1ccccc1 8.36%, CCc1cccc(C)c1NC(=O)CCCC(=O)O -1.56%, COc1ccc(Oc2ccc(S(=O)(=O)N3CCCCC3)cc2S(=O)(=O)N2CCCCC2)cc1 -0.32%
